Drawing on ChEMBL document CHEMBL1811760, “Structure-activity relationships of C-17-substituted estratriene-3-O-sulfamates as anticancer agents” (J Med Chem, 2011), this text covers GI50, Activity and MTD for 2 compounds.

Active and inactive are the calls of the source. The calls are words filed in the database; no cut-off is given here. Some results are limits rather than exact numbers.

For data set [1], the system named is MDA-MB-231. Nature of the data set: Antiproliferative activity against estrogen-negative human MDA-MB-231 cells after 96 hrs by WST1 assay. It is filed as functional. Conditions: MDA-MB-231, 96 h. In a few lines:
(§1)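 Cells were grown in RPMI-1640 with 10% FBS at 37 °C in 5% CO2, then seeded at 5000 cells/well. They were exposed to compound at 10^-9–10^-4 M or vehicle for 96 h. Live cells were read by WST-1 and expressed as percent of mean control, from which GI50 was calculated. Runs were done in triplicate.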
A general note: Tetrazolium assays rely on reduction of a dye to a coloured formazan, in cell work by metabolically active cells.

The subject of data set [2] is MCF7. The experiment in a line: Antiproliferative activity against estrogen-positive human MCF7 cells. It is filed as functional.
Data set [3] relates to HOP-62. Nature of the data set: Growth inhibition of human HOP62 cells. It is filed as functional.
Data set [4] concerns OVCAR-3. The experiment in a line: Growth inhibition of human OVCAR3 cells. It counts as functional.
Data set [5] deals with HCT-116. Nature of the data set: Growth inhibition of human HCT116 cells. It counts as functional.
For data set [6], the system named is UACC-62. Nature of the data set: Growth inhibition of human UACC62 cells. It counts as functional.
The test system of data set [7] is Mus musculus. The experiment in a line: Antiangiogenic activity in Matrigel plug implanted C57BL/6J mouse assessed as inhibition of bFGF-induced angiogenesis at 10 mg/kg, po administered 24 hrs after implantation for 4 days measured by FITC-conjugated dextran staining based fluorimetry. It is filed as functional, organism-based. Further details: dose 10 mg/kg. The gist of the method:
(§2)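 Female C57BL/6J mice (6–8 weeks) were injected subcutaneously in the flanks with 0.5 mL ice-cold Matrigel plus 500 ng bFGF. Oral dosing in vehicle (10% THF, 90% PG) ran daily for 4 days, starting 24 h after Matrigel. Groups had five mice. FITC-dextran (0.1 mL of 0.25 mg/mL) was given iv and mice killed 20 min later. Plugs were digested in Dispase 16 h at 37 °C, and supernatant fluorescence read at ex 480/em 520 nm against a FITC-dextran standard curve.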

The test system of data set [8] is DU-145. The experiment in a line: Antiproliferative activity against human DU145 cells after 96 hrs by WST1 assay. It is filed as functional. Particulars: DU-145, 96 h. In a few lines: as §1
Data set [9] deals with SF-539. The experiment in a line: Growth inhibition of human SF539 cells. It is filed as functional.
For data set [10], the system named is SN12C. The experiment in a line: Growth inhibition of human SN12C cells. It is filed as functional.
The subject of data set [11] is Mus musculus. The experiment in a line: Antiangiogenic activity in Matrigel plug implanted C57BL/6J mouse assessed as inhibition of bFGF-induced angiogenesis at 20 mg/kg, po administered 24 hrs after implantation for 4 days measured by FITC-conjugated dextran staining based fluorimetry. It counts as functional, organism-based. More on the design: dose 20 mg/kg. In a few lines:
as §2

Data set [12] is described as follows: Growth inhibition of human NCI60 cells. It is filed as functional.
A short description of data set [13]: Toxicity in ip dosed athymic nude mouse administered as single dose. It is filed as organism-based. Particulars: in vivo. In a few lines: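 Preliminary toxicology run at the NCI in female athymic nude mice. Each mouse received a single ip dose, at doses up to 400 mg/kg. The compound was formulated in 10% DMSO in saline/Tween 80.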

In general, GI50 refers to the concentration at which growth is held to half of that of the control. As to `COc1cc2c(cc1OS(N)(=O)=O)CC[C@@H]1[C@@H]2CC[C@]2(C)[C@@H](CC(C)=O)CC[C@@H]12`, the GI50 was 68 nM in data set [1]; less than 5 nM in [2]; less than 10 nM in data set [3]; less than 10 nM in [4]; less than 10 nM in [5]; less than 10 nM in data set [6]. Besides, the GI50 was 89 nM in data set [8], less than 10 nM in data set [9], less than 10 nM in [10] and 21 nM in data set [12]. The outcome in [7] and in data set [11] was Active.
Turning to `CCc1cc2c(cc1OS(N)(=O)=O)CC[C@@H]1[C@@H]2CC[C@]2(C)[C@@H](CO)CC[C@@H]12`, the GI50 is 110 nM in [1]; less than 10 nM in data set [3]; less than 10 nM in [4]; less than 10 nM in data set [5]; less than 10 nM in data set [6]; 100 nM in data set [8]. Also, the concentration for 50% growth inhibition (GI50) in [9] was less than 10 nM; in data set [10], less than 10 nM; in [12] it was 18 nM. For the same compound, in [13], the MTD amounted to 400 mg/kg.
